According to ChEMBL document CHEMBL1156112, “Discovery of 3-(1H-indol-3-yl)-4-[2-(4-methylpiperazin-1-yl)quinazolin-4-yl]pyrrole-2,5-dione (AEB071), a potent and selective inhibitor of protein kinase C isotypes” (J Med Chem, 2009):

What was measured:
[1] = target: Protein kinase C alpha type (Homo sapiens, UniProt P17252); assay: Inhibition of PKCalpha by SPA
[2] = target: Protein kinase C beta type (Homo sapiens, UniProt P05771); assay: Inhibition of PKCbeta1 by SPA
[3] = target: Protein kinase C delta type (Homo sapiens, UniProt Q05655); assay: Inhibition of PKCdelta by SPA
Chain of Protein kinase C delta type (Q05655 whole entry): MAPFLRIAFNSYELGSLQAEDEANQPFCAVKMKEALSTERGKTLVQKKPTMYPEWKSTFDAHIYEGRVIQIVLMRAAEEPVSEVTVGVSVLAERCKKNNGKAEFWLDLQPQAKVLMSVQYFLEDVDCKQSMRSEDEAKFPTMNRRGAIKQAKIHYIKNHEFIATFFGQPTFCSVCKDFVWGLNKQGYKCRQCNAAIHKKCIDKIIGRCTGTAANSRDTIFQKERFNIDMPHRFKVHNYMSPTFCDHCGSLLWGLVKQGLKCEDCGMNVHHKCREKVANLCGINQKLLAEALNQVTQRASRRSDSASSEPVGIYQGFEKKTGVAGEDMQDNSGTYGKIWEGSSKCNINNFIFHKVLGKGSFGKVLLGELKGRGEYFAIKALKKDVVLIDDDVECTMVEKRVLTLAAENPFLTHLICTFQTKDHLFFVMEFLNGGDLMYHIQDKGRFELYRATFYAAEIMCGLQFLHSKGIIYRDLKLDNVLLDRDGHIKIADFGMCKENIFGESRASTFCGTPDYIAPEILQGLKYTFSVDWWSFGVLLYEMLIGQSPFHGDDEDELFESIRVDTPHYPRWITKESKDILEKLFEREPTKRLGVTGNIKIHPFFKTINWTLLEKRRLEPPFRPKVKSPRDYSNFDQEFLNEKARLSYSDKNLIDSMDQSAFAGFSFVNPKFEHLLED

[4] = target: T1, Protein kinase C epsilon type (Homo sapiens, UniProt Q02156); assay: Inhibition of PKCepsilon by SPA
T1 sequence (Q02156 whole entry): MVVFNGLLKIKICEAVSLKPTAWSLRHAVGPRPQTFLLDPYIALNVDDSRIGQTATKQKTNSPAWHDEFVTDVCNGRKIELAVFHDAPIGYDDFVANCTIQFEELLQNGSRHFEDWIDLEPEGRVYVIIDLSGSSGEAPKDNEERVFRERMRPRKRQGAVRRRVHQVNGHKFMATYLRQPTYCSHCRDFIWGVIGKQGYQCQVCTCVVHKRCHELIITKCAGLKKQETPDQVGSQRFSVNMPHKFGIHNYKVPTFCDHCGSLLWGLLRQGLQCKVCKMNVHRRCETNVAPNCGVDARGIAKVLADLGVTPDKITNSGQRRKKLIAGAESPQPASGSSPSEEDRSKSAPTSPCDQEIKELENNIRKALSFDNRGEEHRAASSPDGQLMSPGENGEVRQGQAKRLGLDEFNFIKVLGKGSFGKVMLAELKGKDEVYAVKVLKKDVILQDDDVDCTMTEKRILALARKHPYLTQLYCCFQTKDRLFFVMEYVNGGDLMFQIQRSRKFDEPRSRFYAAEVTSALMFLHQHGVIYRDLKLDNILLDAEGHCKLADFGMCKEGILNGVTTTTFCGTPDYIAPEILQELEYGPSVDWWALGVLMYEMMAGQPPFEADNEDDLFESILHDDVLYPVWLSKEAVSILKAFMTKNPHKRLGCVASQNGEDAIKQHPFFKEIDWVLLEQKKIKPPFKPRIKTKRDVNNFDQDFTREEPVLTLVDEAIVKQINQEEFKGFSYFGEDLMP

[5] = target: Protein kinase C eta type (Homo sapiens, UniProt P24723); assay: Inhibition of PKCeta by SPA
Chain of Protein kinase C eta type (P24723 whole entry): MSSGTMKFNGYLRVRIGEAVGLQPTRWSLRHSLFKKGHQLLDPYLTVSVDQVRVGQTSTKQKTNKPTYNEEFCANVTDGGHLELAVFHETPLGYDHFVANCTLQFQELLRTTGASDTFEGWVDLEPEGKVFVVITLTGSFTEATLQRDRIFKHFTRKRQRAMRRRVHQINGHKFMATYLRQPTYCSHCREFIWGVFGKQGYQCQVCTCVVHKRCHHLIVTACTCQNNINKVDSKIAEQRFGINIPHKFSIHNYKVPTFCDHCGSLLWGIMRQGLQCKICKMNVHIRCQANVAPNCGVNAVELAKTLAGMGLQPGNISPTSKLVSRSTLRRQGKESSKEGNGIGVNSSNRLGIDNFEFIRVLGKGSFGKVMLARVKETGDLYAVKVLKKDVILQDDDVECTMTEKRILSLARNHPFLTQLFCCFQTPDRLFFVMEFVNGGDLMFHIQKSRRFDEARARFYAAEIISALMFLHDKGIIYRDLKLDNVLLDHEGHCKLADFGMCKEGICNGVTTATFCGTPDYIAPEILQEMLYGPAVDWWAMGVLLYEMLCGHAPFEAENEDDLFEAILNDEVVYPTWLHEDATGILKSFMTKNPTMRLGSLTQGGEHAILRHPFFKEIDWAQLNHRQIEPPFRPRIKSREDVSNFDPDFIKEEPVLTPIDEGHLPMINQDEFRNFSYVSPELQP

[6] = target: Protein kinase C theta type (Homo sapiens, UniProt Q04759); assay: Inhibition of PKCtheta by SPA
Chain of Protein kinase C theta type (Q04759 whole entry): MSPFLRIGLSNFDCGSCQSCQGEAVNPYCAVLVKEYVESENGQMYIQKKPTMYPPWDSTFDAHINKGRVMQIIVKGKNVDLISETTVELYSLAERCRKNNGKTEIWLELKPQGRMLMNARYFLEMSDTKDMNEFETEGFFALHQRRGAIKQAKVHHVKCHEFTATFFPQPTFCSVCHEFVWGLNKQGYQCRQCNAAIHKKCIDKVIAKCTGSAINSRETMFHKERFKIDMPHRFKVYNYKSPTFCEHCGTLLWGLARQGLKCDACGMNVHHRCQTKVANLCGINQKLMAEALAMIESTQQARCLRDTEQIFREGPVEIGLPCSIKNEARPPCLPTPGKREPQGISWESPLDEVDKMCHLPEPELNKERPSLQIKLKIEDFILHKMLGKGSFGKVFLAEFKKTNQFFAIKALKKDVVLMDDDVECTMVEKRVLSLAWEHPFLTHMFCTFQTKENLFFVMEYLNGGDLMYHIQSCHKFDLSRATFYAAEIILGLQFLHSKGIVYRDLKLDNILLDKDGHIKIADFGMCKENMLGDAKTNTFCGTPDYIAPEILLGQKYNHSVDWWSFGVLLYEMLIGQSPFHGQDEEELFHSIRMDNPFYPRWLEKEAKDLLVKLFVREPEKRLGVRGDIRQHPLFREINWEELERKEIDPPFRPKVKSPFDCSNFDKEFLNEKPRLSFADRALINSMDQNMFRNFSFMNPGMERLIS

[7] = AUC (0 to infinity) in OFA rat at 5 mg/kg, iv; format: ADME, organism-based; set-up: time infinity, dose 5 mg/kg, route intravenous; details: plasma
Outline: (§1)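 Rats dosed either 5 mg/kg iv in 75% saline (0.9%)-25% PEG400 or 20 mg/kg po in 75% water-25% PEG400. OFA or Lewis rats were used depending on the compound. Values are averages of three animals. AUC is extrapolated to infinity. Oral bioavailability (F) comes from the po and iv exposures.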

[8] = Elimination half life in OFA rat at 5 mg/kg, iv; format: ADME, organism-based; set-up: dose 5 mg/kg, route intravenous; details: in vivo, read-out: beta t1/2 (converted); outline: as §1
[9] = Clearance in OFA rat at 5 mg/kg, iv; format: ADME, organism-based; set-up: dose 5 mg/kg, route intravenous; details: in vivo; outline: as §1
[10] = Volume of distribution at steady state in OFA rat at 5 mg/kg, iv; format: ADME, organism-based; set-up: dose 5 mg/kg, route intravenous; details: in vivo, read-out: Vdss; outline: as §1
[11] = Tmax in OFA rat at 20 mg/kg, po; format: ADME, organism-based; set-up: dose 20 mg/kg, route oral; details: in vivo; outline: as §1
[12] = Cmax in OFA rat at 20 mg/kg, po; format: ADME, organism-based; set-up: dose 20 mg/kg, route oral; details: in vivo; outline: as §1
[13] = AUC (0 to infinity) in OFA rat at 20 mg/kg, po; format: ADME, organism-based; set-up: dose 20 mg/kg, route oral, time infinity; details: plasma; outline: as §1
[14] = Oral bioavailability in OFA rat at 20 mg/kg, po; format: ADME, organism-based; details: in vivo; outline: as §1
[15] = cells; details: Homo sapiens, Jurkat

Chain of Protein kinase C beta type (P05771 whole entry): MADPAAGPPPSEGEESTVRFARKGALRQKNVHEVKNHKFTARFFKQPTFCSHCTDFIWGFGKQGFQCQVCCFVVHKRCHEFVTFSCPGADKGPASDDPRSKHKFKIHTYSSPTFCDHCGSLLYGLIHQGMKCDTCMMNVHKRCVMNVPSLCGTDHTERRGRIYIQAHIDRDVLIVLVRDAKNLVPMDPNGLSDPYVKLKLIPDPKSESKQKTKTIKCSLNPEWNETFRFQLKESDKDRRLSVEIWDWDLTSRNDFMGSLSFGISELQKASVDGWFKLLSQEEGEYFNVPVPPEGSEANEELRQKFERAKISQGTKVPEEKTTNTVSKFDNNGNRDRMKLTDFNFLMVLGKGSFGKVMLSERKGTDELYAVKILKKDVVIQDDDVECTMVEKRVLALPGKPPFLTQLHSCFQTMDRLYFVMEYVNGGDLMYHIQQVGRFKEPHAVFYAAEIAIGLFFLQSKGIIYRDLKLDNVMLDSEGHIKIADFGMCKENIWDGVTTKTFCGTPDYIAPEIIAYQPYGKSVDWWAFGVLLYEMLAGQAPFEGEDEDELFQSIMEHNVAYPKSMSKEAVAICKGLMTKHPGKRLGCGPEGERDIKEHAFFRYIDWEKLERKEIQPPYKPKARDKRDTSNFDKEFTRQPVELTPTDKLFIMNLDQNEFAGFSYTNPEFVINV

Row | SMILES | IC50 [1] | IC50 [2] | IC50 [3] | IC50 [4] | IC50 [5] | IC50 [6] | AUC(0-inf) [7] | half-life [8] | clearance [9] | Vd [10] | Tmax [11] | Cmax [12] | AUC(0-inf) [13] | bioavailability [14] | IC50 [15]
1 | CN(C)CCCn1cc(C2=C(c3n[nH]c4ccccc34)C(=O)NC2=O)c2ccccc21 | > 0.315 µM | > 0.315 µM | > 0.315 µM | > 0.315 µM | > 0.315 µM | > 0.315 µM | – | – | – | – | – | – | – | – | –
2 | CN(C)CCOc1cccc(C2=C(c3c[nH]c4ccccc34)C(=O)NC2=O)c1 | 0.015 µM | 0.058 µM | 0.047 µM | 0.029 µM | 0.047 µM | 0.052 µM | – | – | – | – | – | – | – | – | 0.668 µM
3 | CN(C)CCCn1cc(C2=C(c3cccc4ccccc34)C(=O)NC2=O)c2ccccc21 | 0.098 µM | 0.06 µM | 0.207 µM | > 0.315 µM | 0.349 µM | 0.165 µM | – | – | – | – | – | – | – | – | –

Compounds with a lower IC50 [1], results first:

Row | IC50 [1] | IC50 [2] | IC50 [3] | IC50 [4] | IC50 [5] | IC50 [6] | AUC(0-inf) [7] | half-life [8] | clearance [9] | Vd [10] | Tmax [11] | Cmax [12] | AUC(0-inf) [13] | bioavailability [14] | IC50 [15] | SMILES
4 | 0.0022 µM | 0.0021 µM | 0.0044 µM | 0.0055 µM | 0.011 µM | 0.0033 µM | 2690 ng·h/mL | 20.6 h | 30.9 mL/min/kg | 48.2 L/kg | 0.5 h | 16.2 ng/mL | 154 ng·h/mL | 1% | 0.069 µM | CN(C)CCOc1cc(C2=C(c3c[nH]c4ccccc34)C(=O)NC2=O)c2ccccc2c1
5 | 0.0023 µM | 0.0016 µM | 0.0087 µM | 0.0066 µM | 0.01 µM | 0.0067 µM | – | – | – | – | – | – | – | – | – | CN(C)CCCn1cc(C2=C(c3c[nH]c4ccccc34)C(=O)NC2=O)c2ccccc21 [GF-109203]
